For one series, the system named is thyroid TT4 response. The series can be described thus: TSH stimulation test, serum TT4. The class given is in vivo, dog. The following applies: 6 dogs, oral hydrocortisone for 90 days.
The test system of series [1] is dogs with spontaneously-arising glioma and meningioma. The class given is in vivo, dog. To be noted: six dogs. An outline of the steps:
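Dogs with spontaneously arising glioma or meningioma received the oral test compound together with conventional therapies. Tolerability was assessed, with serial clinical and MRI outcome assessments.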

Series [2] deals with canine, human, and murine glioma cell lines. The series is described as follows: In vitro sensitivity of glioma cell lines. The following applies: monotherapy, biologically relevant exposures. In kind it is cell-based. An outline of the steps:
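Murine, canine and human glioma cell lines were tested for in vitro sensitivity to the test compound and to radiation, each given as monotherapy. PC-3 expression in the same lines was also evaluated.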

Series [3] has as its system healthy purpose-bred cats. To be noted: in vivo.
The test system of the next series is dogs with EPI. The series can be described thus: Oral cobalamin supplementation in dogs with EPI, serum cobalamin. In kind it is in vivo, dog. To be noted: daily cyanocobalamin tablets, 28–199 days; 10 dogs; at inclusion 204. In outline:
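Dogs entered with EPI diagnosed by subnormal serum cTLI (reference 5–35 μg/L) and an initial serum cobalamin of 350 ng/L or less (reference 234–811 ng/L). All received daily oral cyanocobalamin tablets at 1 mg/tablet.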

Series [4] in a line: distribution of danofloxacin and tulathromycin in plasma, ISF and PELF by age. To be noted: non‐linear mixed effect modeling. In kind it is in vivo, calves.
Series [5] relates to New Zealand rabbits with dilated cardiomyopathy induced by doxorubicin. The series is described as follows: Doxorubicin-induced dilated cardiomyopathy in New Zealand rabbits. The class given is in vivo, rabbit.
Another series has as its system healthy beagle dogs. To be noted: oral administration, ref previous studies performed by these authors; cited from earlier work.
The subject of the next series is dogs with MUE. The series can be described thus: Retrospective survival of dogs with MUE given cytarabine CRI. The class given is in vivo, dog. To be noted: 22 dogs, at least 1 CRI treatment; range 61 – 1312.
A further series relates to equine neutrophils. The series can be described thus: neutrophil respiratory burst, luminol chemoluminescence, opsonized zymosan. The class given is cell-based, horses. The following applies: TX 0.5 to 20 μM; dose dependent.
In another series the test system is diabetic cats. The series can be described thus: One-year randomized trial of insulin types in diabetic cats. The class given is in vivo, cat. To be noted: BID insulin, glargine=24, PZIR=22.
Series [6] in a line: crossover study of IV dipyrone to control fever. The following applies: single 30 mg/kg IV, 6 hours post administration, versus placebo. The class given is in vivo, horses.
Where [7] appears, read: 2 mg/kg every 12 hours for 30 days.

Turning to `C[C@]12CCC(=O)C=C1CC[C@@H]1[C@@H]2[C@@H](O)C[C@@]2(C)[C@H]1CC[C@]2(O)C(=O)CO` [hydrocortisone], the “mean basal serum TT4 concentration” value in the series with thyroid TT4 response was 0.32 µg/dL.

With `C=CCc1cccc(/C=N/NC(=O)CN2CCN(Cc3ccccc3)CC2)c1O` [PAC‐1], in [1], the partial responses is listed as 3 dogs. Further, in series [2], the “in vitro sensitivity of glioma cell lines” value was “show in vitro sensitivity”.

In the case of `Cc1cccc([C@H](C)c2cnc[nH]2)c1C` [dexmedetomidine], the “cats with successful emesis” value in [3] is recorded as 58%.

Consider cyanocobalamin [CBL], for which, in the series on dogs with EPI, the “median serum CBL concentration after supplementation” value is recorded as 1,113 ng/L.

In the case of `CN1C[C@@H]2C[C@H]1CN2c1cc2c(cc1F)c(=O)c(C(=O)O)cn2C1CC1` [danofloxacin], the “age as covariate in plasma concentration differences” value in [4] was “not for danofloxacin treated calves”.

With `O=C(N/N=C/c1cccs1)c1ccc2c(c1)OCO2` [LASSBio 294], in [5] (setting [7]), the “E'/A' ratio” value is below 1 and the E/A ratio is below 1. The “increase of FS” value in series [5] (2 mg/kg every 12 hours, n = 7, second week) is 35%. Besides, the “increase of shortening fraction” value with healthy beagle dogs was 19.1%.

Regarding `Nc1ccn([C@@H]2O[C@H](CO)[C@@H](O)[C@@H]2O)c(=O)n1` [cytarabine], the “Survival, median” value with dogs with MUE is reported as 258.5 days.

For the molecule `CC/C(=C(\c1ccccc1)c1ccc(OCCN(C)C)cc1)c1ccccc1` [TX, Tamoxifen], the “neutrophil respiratory burst induced by opsonized zymosan” value in the series with equine neutrophils is reported as “inhibits neutrophil respiratory burst”.

“PZIR: human-recombinant protamine zinc insulin” had a cats achieving remission in the series with diabetic cats of 23%.

For the molecule `Cc1c(N(C)CS(=O)(=O)O)c(=O)n(-c2ccccc2)n1C` [dipyrone, Dipyrone], the control of fever result in [6] is “effectively controlled fever”.

Values taken from article PMC5508335 (Journal of Veterinary Internal Medicine, 2017).
